Source: ChEMBL document CHEMBL4359929, “Piperidine and piperazine inhibitors of fatty acid amide hydrolase targeting excitotoxic pathology” (Bioorg Med Chem, 2019)
The source made the active and inactive calls. No cut-off for these calls is given here.

Tests used:
Homo sapiens [1] = species: Homo sapiens; assay: Selectivity ratio of IC50 for human recombinant His-tagged MGL expressed in Escherichia coli BL21 DE3 cells to IC50 for human recombinant MBP-tagged FAAH expressed in Escherichia coli cells by fluorescence based assay
Monoglyceride lipase = target: T1, Monoglyceride lipase (Homo sapiens, UniProt Q99685); assay: Inhibition of human recombinant His-tagged MGL expressed in Escherichia coli BL21 DE3 cells using AHMMCE as substrate preincubated with enzyme for 15 mins followed by substrate addition and measured after every 15 mins for 3 hrs by fluorescence based assay
T1 sequence (Q99685 whole entry): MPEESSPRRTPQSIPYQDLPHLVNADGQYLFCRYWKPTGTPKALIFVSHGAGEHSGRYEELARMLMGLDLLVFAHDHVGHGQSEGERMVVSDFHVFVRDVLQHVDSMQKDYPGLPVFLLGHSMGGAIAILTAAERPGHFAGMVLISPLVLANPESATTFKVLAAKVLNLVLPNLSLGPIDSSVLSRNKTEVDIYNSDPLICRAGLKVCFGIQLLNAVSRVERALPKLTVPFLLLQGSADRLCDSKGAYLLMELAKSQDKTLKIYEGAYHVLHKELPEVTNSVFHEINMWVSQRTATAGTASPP
Procedure, shortened: (§1)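 Fluorescent enzyme assay in throughput format. Human recombinant FAAH or purified rat FAAH used arachidonoyl 7-amino-4-methylcoumarin amide as substrate; human recombinant MGL was run by a similar fluorometric procedure.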

[2] = target: Cannabinoid receptor 2 (Homo sapiens) (UniProt P34972); assay: Displacement of [3H]CP55940 from human CB2 receptor expressed in HEK293 cells by competition-equilibrium binding analysis; assay type: cell-based
Procedure, shortened: (§2)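 HEK293 cell membranes expressing mouse or human CB2; competition-equilibrium binding against [3H]CP-55,940.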

[3] = target: T2, Fatty-acid amide hydrolase 1 (Rattus norvegicus, UniProt P97612); assay: Inhibition of rat recombinant His/GST-tagged FAAH expressed in Escherichia coli cells using AAMCA as substrate incubated for 15 mins followed by substrate addition and measured after every 20 mins for 4 hrs by fluorescence based assay; procedure, shortened: as §1
T2 sequence (P97612 whole entry): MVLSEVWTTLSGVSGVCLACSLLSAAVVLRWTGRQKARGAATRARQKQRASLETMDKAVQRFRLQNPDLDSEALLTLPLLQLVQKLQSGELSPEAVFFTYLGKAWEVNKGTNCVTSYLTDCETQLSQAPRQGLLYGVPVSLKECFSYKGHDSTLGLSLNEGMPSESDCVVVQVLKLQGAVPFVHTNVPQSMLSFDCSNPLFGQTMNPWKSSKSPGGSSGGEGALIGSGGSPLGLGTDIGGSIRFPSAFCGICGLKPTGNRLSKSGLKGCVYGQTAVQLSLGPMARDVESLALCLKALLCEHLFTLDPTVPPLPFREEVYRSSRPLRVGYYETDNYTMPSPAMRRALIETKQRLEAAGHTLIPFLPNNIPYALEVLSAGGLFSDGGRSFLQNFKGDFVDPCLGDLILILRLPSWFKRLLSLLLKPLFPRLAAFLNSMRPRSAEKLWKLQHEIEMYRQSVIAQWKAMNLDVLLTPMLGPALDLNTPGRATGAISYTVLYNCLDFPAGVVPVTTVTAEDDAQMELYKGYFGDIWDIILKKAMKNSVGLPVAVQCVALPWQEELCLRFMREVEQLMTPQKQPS

Homo sapiens [4] = species: Homo sapiens; assay: Selectivity ratio of IC50 for human full length ABHD6 expressed in Escherichia coli cells to IC50 for human recombinant MBP-tagged FAAH expressed in Escherichia coli cells by fluorescence based assay
[5] = target: Cannabinoid receptor 1 (Rattus norvegicus) (UniProt P20272); assay: Displacement of [3H]CP55940 from CB1 receptor in rat brain by competition-equilibrium binding analysis; assay type: tissue-based
Procedure, shortened: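 Rat brain membranes as CB1 source; competition-equilibrium binding against [3H]CP-55,940.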
Target sequence in this assay (P20272 whole entry): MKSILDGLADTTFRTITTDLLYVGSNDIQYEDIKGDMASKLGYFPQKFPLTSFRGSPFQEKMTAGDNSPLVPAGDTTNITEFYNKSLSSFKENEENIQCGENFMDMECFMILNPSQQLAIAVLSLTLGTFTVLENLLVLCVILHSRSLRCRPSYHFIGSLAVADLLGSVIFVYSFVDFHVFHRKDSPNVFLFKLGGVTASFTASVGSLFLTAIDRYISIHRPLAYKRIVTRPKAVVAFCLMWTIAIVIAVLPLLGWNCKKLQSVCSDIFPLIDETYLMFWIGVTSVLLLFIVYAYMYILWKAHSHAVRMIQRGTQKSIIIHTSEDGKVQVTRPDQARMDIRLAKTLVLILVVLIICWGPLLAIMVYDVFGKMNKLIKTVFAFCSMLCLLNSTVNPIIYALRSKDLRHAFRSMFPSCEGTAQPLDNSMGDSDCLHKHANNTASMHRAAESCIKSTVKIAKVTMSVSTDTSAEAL

[6] = Stability in rat gastric fluid assessed as half life; assay type: ADME, tissue-based, Gastric juice
Procedure, shortened: (§3)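 Stability assessed as half-life in human, rat and mouse plasma and gastric fluid, and in human, rat and mouse liver microsomal preparations.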

[7] = target: Cannabinoid receptor 1 (Rattus norvegicus) (UniProt P20272); assay: Displacement of [3H]CP55940 from CB1 receptor in rat brain by competition-equilibrium binding analysis
Target sequence in this assay (P20272 whole entry, looked up): as the sequence (P20272 whole entry) above

[8] = Stability in mouse gastric fluid assessed as half life; assay type: ADME, tissue-based, Gastric juice; procedure, shortened: as §3
[9] = Stability in human plasma assessed as half life; assay type: ADME, cell-free; procedure, shortened: as §3
[10] = Selectivity ratio of IC50 for human recombinant His-tagged MGL expressed in Escherichia coli BL21 DE3 cells to IC50 for rat recombinant His/GST-tagged FAAH expressed in Escherichia coli cells by fluorescence based assay
[11] = Stability in mouse liver microsomes assessed as half life; assay type: ADME, Microsome; procedure, shortened: as §3
[12] = Stability in rat liver microsomes assessed as half life; assay type: ADME, Microsome; procedure, shortened: as §3
[13] = target: Cannabinoid receptor 2 (Mus musculus) (UniProt P47936); assay: Displacement of [3H]CP55940 from mouse CB2 receptor expressed in HEK293 cells by competition-equilibrium binding analysis; assay type: cell-based; procedure, shortened: as §2
[14] = Stability in rat plasma assessed as half life; assay type: ADME, cell-free; procedure, shortened: as §3
[15] = Stability in human gastric fluid assessed as half life; assay type: ADME, tissue-based, Gastric juice; procedure, shortened: as §3
[16] = Stability in mouse plasma assessed as half life; assay type: ADME, cell-free; procedure, shortened: as §3
[17] = Selectivity ratio of IC50 for human full length ABHD6 expressed in Escherichia coli cells to IC50 for rat recombinant His/GST-tagged FAAH expressed in Escherichia coli cells by fluorescence based assay
[18] = Stability in human liver microsomes assessed as half life; assay type: ADME, Microsome; procedure, shortened: as §3
[19] = target: T3, Fatty-acid amide hydrolase 1 (Homo sapiens, UniProt O00519); assay: Inhibition of human recombinant MBP-tagged FAAH expressed in Escherichia coli cells using AAMCA as substrate incubated for 15 mins followed by substrate addition and measured after every 20 mins for 4 hrs by fluorescence based assay; procedure, shortened: as §1
T3 sequence (O00519 whole entry): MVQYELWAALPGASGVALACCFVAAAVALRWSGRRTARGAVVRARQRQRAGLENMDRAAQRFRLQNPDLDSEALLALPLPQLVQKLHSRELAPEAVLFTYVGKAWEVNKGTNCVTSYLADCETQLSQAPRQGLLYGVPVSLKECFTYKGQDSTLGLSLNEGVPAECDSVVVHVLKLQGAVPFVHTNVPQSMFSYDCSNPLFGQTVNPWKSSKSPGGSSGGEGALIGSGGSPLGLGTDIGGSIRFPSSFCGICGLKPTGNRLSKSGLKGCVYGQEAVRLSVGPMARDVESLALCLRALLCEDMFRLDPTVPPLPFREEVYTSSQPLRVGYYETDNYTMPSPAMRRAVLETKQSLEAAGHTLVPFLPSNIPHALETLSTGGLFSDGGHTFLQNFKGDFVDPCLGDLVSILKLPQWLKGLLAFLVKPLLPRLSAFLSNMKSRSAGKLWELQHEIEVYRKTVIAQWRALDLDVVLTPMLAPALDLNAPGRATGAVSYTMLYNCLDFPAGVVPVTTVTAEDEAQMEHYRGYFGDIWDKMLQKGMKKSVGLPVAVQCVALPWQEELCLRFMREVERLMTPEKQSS

Chain of Cannabinoid receptor 2 (Homo sapiens) (P34972 whole entry): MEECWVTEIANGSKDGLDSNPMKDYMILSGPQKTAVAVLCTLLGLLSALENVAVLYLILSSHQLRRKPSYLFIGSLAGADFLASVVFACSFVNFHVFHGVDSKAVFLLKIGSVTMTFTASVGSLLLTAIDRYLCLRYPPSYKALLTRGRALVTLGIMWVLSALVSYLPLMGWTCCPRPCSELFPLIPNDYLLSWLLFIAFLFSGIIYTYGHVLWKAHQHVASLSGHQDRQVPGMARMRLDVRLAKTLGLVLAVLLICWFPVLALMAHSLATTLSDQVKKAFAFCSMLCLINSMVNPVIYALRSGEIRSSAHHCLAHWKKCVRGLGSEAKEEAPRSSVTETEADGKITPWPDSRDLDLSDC
Chain of Cannabinoid receptor 2 (Mus musculus) (P47936 whole entry): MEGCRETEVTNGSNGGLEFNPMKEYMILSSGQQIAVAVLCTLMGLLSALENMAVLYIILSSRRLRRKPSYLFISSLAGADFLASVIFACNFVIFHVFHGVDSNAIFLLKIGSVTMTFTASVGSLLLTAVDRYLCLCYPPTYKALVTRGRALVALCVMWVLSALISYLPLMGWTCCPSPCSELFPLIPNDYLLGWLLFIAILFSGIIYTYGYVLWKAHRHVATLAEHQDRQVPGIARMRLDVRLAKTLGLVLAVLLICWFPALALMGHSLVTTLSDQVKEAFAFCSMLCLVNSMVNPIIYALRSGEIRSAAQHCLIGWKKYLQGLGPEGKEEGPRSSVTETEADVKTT

Compound	Ratio IC50 (Homo sapiens [1])	IC50 (Monoglyceride lipase) [nM]	Activity [2]	IC50 [3] [nM]	Ratio IC50 (Homo sapiens [4])	Activity [5]	half-life [6] [min]	Activity [7]	half-life [8] [min]	half-life [9] [min]	Ratio IC50 [10]	half-life [11] [min]	half-life [12] [min]	Activity [13]	half-life [14] [min]	half-life [15] [min]	half-life [16] [min]	Ratio IC50 [17]	half-life [18] [min]	IC50 [19] [nM]
O=C(Oc1cccc(N2CCS(=O)(=O)CC2)c1)N1CCC(c2ccc(OC(F)(F)F)cc2)CC1	> 1000	> 1000	inactive	4	> 1000	inactive	> 60	inactive	> 60	> 60	> 1000	15 to 25	15 to 25	inactive	> 60	> 60	> 60	> 1000	15 to 25	3.7
C[C@H]1CN(c2ccc(F)cc2)CCN1C(=O)Oc1cccc(N2CCS(=O)(=O)CC2)c1	> 1000	> 1000	inactive	40.5	> 1000	inactive		inactive			> 1000			inactive				> 1000		72.9
CN(C)c1ccc(C2CCN(C(=O)Oc3cccc(N4CCOCC4)c3)CC2)cc1	> 1000	> 1000	inactive	14.7	> 1000	inactive		inactive			> 1000			inactive				> 1000		31
O=C(Oc1cccc(N2CCS(=O)(=O)CC2)c1)N1CCC(c2ccccc2)CC1	> 1000	> 1000	inactive	6	> 1000	inactive	> 60	inactive	> 60	> 60	> 1000	15 to 25	15 to 25	inactive	> 60	> 60	> 60	> 1000	15 to 25	8
C[C@@H]1CN(c2ccccc2)CCN1C(=O)Oc1cccc(N2CCS(=O)(=O)CC2)c1	> 1000	> 1000	inactive	5.7	> 1000	inactive	> 60	inactive	> 60	> 60	> 1000	15 to 25	15 to 25	inactive	> 60	> 60	> 60	> 1000	15 to 25	17.7
Cc1ccccc1C1CCN(C(=O)Oc2cccc(N3CCS(=O)(=O)CC3)c2)CC1	> 1000	> 1000	inactive	10.3	> 1000	inactive		inactive			> 1000			inactive				> 1000		15.9
O=C(Oc1cccc(N2CCS(=O)(=O)CC2)c1)N1C[C@H]2C[C@@H]1CN2c1ccc(F)cc1	> 1000	> 1000	inactive	17.1	> 1000	inactive		inactive			> 1000			inactive				> 1000		20.3
N#Cc1ccc(N2CCN(C(=O)Oc3cccc(N4CCS(=O)(=O)CC4)c3)CC2)cc1	> 1000	> 1000	inactive	62.7	> 1000	inactive		inactive			> 1000			inactive				> 1000		89.3
Cc1noc(C2CCN(C(=O)Oc3cccc(N4CCS(=O)(=O)CC4)c3)CC2)n1	> 1000	> 1000	inactive	120	> 1000	inactive		inactive			> 1000			inactive				> 1000		147
O=C(Oc1cccc(N2CCS(=O)(=O)CC2)c1)N1CCC(c2ccncc2)CC1	> 1000	> 1000	inactive	75.5	> 1000	inactive		inactive			> 1000			inactive				> 1000		132
O=C(Oc1cccc(N2CCS(=O)(=O)CC2)c1)N1CCN(c2ccccn2)CC1	> 1000	> 1000	inactive	102	> 1000	inactive		inactive			> 1000			inactive				> 1000		
O=C(Oc1cccc(N2CCS(=O)(=O)CC2)c1)N1CCC(O)(c2ccccc2)CC1	> 1000	> 1000	inactive	78.1	> 1000	inactive		inactive			> 1000			inactive				> 1000		172
O=C(Oc1cccc(N2CCS(=O)(=O)CC2)c1)N1CCN(c2ccc(F)cc2)CC1	> 1000	> 1000	inactive	12.5	> 1000	inactive		inactive			> 1000			inactive				> 1000		20.5
